From ChEMBL document CHEMBL1759961, “Alkyl piperidine and piperazine hydroxamic acids as HDAC inhibitors” (Bioorg Med Chem Lett, 2011)

Key:
[1] = biological target: T1, Histone deacetylase (Homo sapiens) (UniProt Q13547+O15379+Q9UBN7+Q92769+Q9UQL6+Q8WUI4+Q9BY41+Q96DB2+P56524+Q9UKV0+Q969S8); settings: HeLa, at 1 µM
[2] = biological target: T1, Histone deacetylase (Homo sapiens); settings: HeLa, at 0.1 µM
[3] = biological target: T1, Histone deacetylase (Homo sapiens); assay: Inhibition of HDAC in human HeLa cells at 50 uM by fluorescent activity assay; assay type: cell-based
In short: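 HDAC activity was measured with a commercial fluorescent kit using Fluor de Lys substrate plus developer. Compounds were dissolved in DMSO and stored at -80 °C. Fluorophore release was read at excitation 335 nm and emission 460 nm. All experiments were run in triplicate.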

[4] = biological target: T1, Histone deacetylase (Homo sapiens); settings: HeLa, at 10 µM
HCT-116 = assay: Antiproliferative activity against human HCT116 cells after 5 days by Alamar blue assay; assay type: functional, cell-based; settings: HCT-116, 120 h
Histone deacetylase = assay: Inhibition of HDAC in human HeLa cells by fluorescent activity assay; assay type: cell-based

## O=C(CCCCCC1CCN(C(=O)NCc2ccccc2)CC1)NO
[1]
  inhibition: 62%
[2]
  inhibition: 20%

## O=C(CCCCC1CCN(C(=O)c2ccccc2)CC1)NO
[1]
  inhibition: 44%
[2]
  inhibition: 12%

## O=C(CC1CCN(C(=O)c2ccccc2)CC1)NO
[3]
  inhibition: 41%
[4]
  inhibition: 7%

## O=C(CCN1CCN(S(=O)(=O)Cc2ccccc2)CC1)NO
[3]
  inhibition: 38%
[4]
  inhibition: 1%

## O=C(NO)C1CCN(C(=O)c2ccccc2)CC1
[3]
  inhibition: 16%
[4]
  inhibition: 0%

## O=C(CCC1CCN(C(=O)c2ccccc2)CC1)NO
[1]
  inhibition: 30%
[2]
  inhibition: 11%

## O=C(CCCCN1CCN(C(=O)Cc2ccccc2)CC1)NO
[1]
  inhibition: 40%
[2]
  inhibition: 19%

## O=C(CN1CCN(S(=O)(=O)c2ccccc2)CC1)NO
[3]
  inhibition: 10%
[4]
  inhibition: 3%

## O=C(CCN1CCN(C(=O)c2ccccc2)CC1)NO
[1]
  inhibition: 3%
[2]
  inhibition: 3%

## O=C(CC1CCN(S(=O)(=O)c2ccccc2)CC1)NO
[3]
  inhibition: 68%
[4]
  inhibition: 41%

## O=C(CN1CCN(C(=O)Cc2ccccc2)CC1)NO
[3]
  inhibition: 19%
[4]
  inhibition: 6%

## O=C(CCCN1CCN(C(=O)c2ccccc2)CC1)NO
[3]
  inhibition: 30%
[4]
  inhibition: 13%

## O=C(CCCCC1CCN(C(=O)Nc2ccccc2)CC1)NO
[1]
  inhibition: 63%
[2]
  inhibition: 23%

## O=C(NO)C1CCN(S(=O)(=O)c2ccccc2)CC1
[3]
  inhibition: 50%
[4]
  inhibition: 29%

## O=C(CC1CCN(C(=O)Cc2ccccc2)CC1)NO
[3]
  inhibition: 61%
[4]
  inhibition: 39%

## O=C(CCC1CCN(S(=O)(=O)c2ccccc2)CC1)NO
[1]
  inhibition: 33%
[2]
  inhibition: 9%

## O=C(CCCCN1CCN(S(=O)(=O)Cc2ccccc2)CC1)NO
[1]
  inhibition: 9%
[2]
  inhibition: 4%

## O=C(NO)C1CCN(C(=O)Cc2ccccc2)CC1
[3]
  inhibition: 65%
[4]
  inhibition: 33%

## O=C(CCCCN1CCN(C(=O)c2ccccc2)CC1)NO
[1]
  inhibition: 9%
[2]
  inhibition: 3%

## O=C(CCCN1CCN(S(=O)(=O)c2ccccc2)CC1)NO
[3]
  inhibition: 50%
[4]
  inhibition: 30%

## O=C(CCCCCC1CCN(C(=O)Nc2ccccc2)CC1)NO
[1]
  inhibition: 54%
[2]
  inhibition: 16%

## O=C(CCCC1CCN(S(=O)(=O)c2ccccc2)CC1)NO
HCT-116
  IC50: 2700 nM
Histone deacetylase
  IC50: 0.54 µM

## O=C(CCCC1CCN(C(=O)NCc2ccccc2)CC1)NO
HCT-116
  IC50: 300 nM
[1]
  inhibition: 69%
[4]
  inhibition: 86%
Histone deacetylase
  IC50: 0.09 µM
[2]
  inhibition: 59%

## O=C(CN1CCN(S(=O)(=O)Cc2ccccc2)CC1)NO
[3]
  inhibition: 51%
[4]
  inhibition: 16%

## O=C(CCCC1CCN(S(=O)(=O)Cc2ccccc2)CC1)NO
HCT-116
  IC50: 3200 nM
[3]
  inhibition: 77%
Histone deacetylase
  IC50: 0.84 µM
[2]
  inhibition: 12%

## O=C(CCCCC1CCN(S(=O)(=O)c2ccccc2)CC1)NO
[1]
  inhibition: 45%
[2]
  inhibition: 13%

## O=C(CCN1CCN(S(=O)(=O)c2ccccc2)CC1)NO
[3]
  inhibition: 44%
[4]
  inhibition: 14%

## O=C(CCCCC1CCN(C(=O)Cc2ccccc2)CC1)NO
[1]
  inhibition: 54%
[2]
  inhibition: 11%

## O=C(CCCN1CCN(S(=O)(=O)Cc2ccccc2)CC1)NO
[3]
  inhibition: 19%
[4]
  inhibition: < 10%

## O=C(NO)C1CCN(S(=O)(=O)Cc2ccccc2)CC1
[3]
  inhibition: 33%
[4]
  inhibition: 1%

## O=C(CCCC1CCN(C(=O)Nc2ccccc2)CC1)NO
HCT-116
  IC50: 700 nM
[1]
  inhibition: 81%
[4]
  inhibition: 86%
Histone deacetylase
  IC50: 0.1 µM
[2]
  inhibition: 53%

## O=C(CCCN1CCN(C(=O)Cc2ccccc2)CC1)NO
[3]
  inhibition: 52%
[4]
  inhibition: 28%

## O=C(CCCCC1CCN(C(=O)NCc2ccccc2)CC1)NO
[1]
  inhibition: 49%
[2]
  inhibition: 18%

## O=C(CCC1CCN(C(=O)Cc2ccccc2)CC1)NO
[1]
  inhibition: 24%
[2]
  inhibition: 2%

## O=C(CC1CCN(S(=O)(=O)Cc2ccccc2)CC1)NO
[3]
  inhibition: 22%
[4]
  inhibition: 21%

## O=C(CCCC1CCN(C(=O)Cc2ccccc2)CC1)NO
HCT-116
  IC50: 5100 nM
[3]
  inhibition: 85%
[1]
  inhibition: 72%
[4]
  inhibition: 80%
Histone deacetylase
  IC50: 0.26 µM
[2]
  inhibition: 36%

## O=C(CCCCN1CCN(S(=O)(=O)c2ccccc2)CC1)NO
[1]
  inhibition: 12%
[2]
  inhibition: 9%

## O=C(CCC1CCN(S(=O)(=O)Cc2ccccc2)CC1)NO
[1]
  inhibition: 33%
[2]
  inhibition: 8%

## O=C(CCCC1CCN(C(=O)c2ccccc2)CC1)NO
HCT-116
  IC50: 17200 nM
[3]
  inhibition: 77%
[4]
  inhibition: 69%
Histone deacetylase
  IC50: 1.39 µM
[2]
  inhibition: 11%

## O=C(CCN1CCN(C(=O)Cc2ccccc2)CC1)NO
[3]
  inhibition: 2%
[4]
  inhibition: 0%
